# B1: RAP: pan-ApoE receptor antagonist, Receptor-associated protein (protein, UniProt P30533 35-357, looked up)
# Alpha-2-macroglobulin …: YSREKNQPKPSPKRESGEEFRMEKLNQLWEKAQRLHLPPVRLAELHADLKIQERDELAWKKLKLDGLDEDGEKEARLIRNLNVILAKYGLDGKKDARQVTSNSLSGTQEDGLDDPRLEKLWHKAKTSGKFSGEELDKLWREFLHHKEKVHEYNVLLETLSRTEEIHENVISPSDLSDIKGSVLHSRHTELKEKLRSINQGLDRLRRVSHQGYSTEAEFEEPRVIDLWDLAQSANLTDKELEAFREELKHFEAKIEKHNHYQKQLEIAHEKLRHAESVGDGERVSRSREKHALLEGRTKELGYTVKKHLQDLSGRISRARHNEL
# Legend:
# sarkosyl-insoluble Tau [1] = assay: Sarkosyl fractionation of primary neurons, Tau immunoblot; format: cell-based, mouse; details: 12 hours; for Tau aggregation (sarkosyl-insoluble Tau) in primary neurons: Epoxomicin, MG132, iBEp 1 μM, Leupeptin 20 μM every two hours; for sarkosyl-insoluble Tau in primary WT mouse neurons: iBEp 1 μM, IgG-Epox […]
# primary mouse neurons = assay: Intracellular metabolite extraction from treated neurons; format: in vitro ADME; details: DIV14 cortical neurons, extracted intracellular metabolites, 1 pg limit of detection
# [2] = test system: Tau phosphorylation at S202/T205; assay: Immunocytochemistry for phosphorylated Tau in primary neurons; format: cell-based, mouse; details: primary hTau-KI hippocampal neurons, 12 hours
# [3] = test system: Tau phosphorylation at S202/T205; assay: Immunohistochemistry; format: in vivo, mouse; details: stereotactic injection, 72 hours, versus contralateral control
# [4] = test system: intracellular ubiquitin conjugates and p62; assay: Immunoblots of ubiquitin conjugates and p62 in primary neurons; format: cell-based, mouse; details: primary WT neurons, immunoblot
# Tau phosphorylation = assay: Quantitative phosphoproteomics of treated primary neurons; format: cell-based; details: primary mouse neurons; sites correspond to human S202, T205, T217, S404
# [5] = test system: Tau paired helical filaments; assay: Electron microscopy of sarkosyl-insoluble fractions of injected hippocampi; format: in vivo, mouse; details: hTau-KI mice, 72 hours after injection
# [6] = biological target: catalytic proteasome subunits (Mus musculus, UniProt O55234+P70195+Q60692); format: binding; details: for targets bound (streptavidin enrichment / biotin pull-down, LC/MS): primary mouse neurons and mouse brain, Table S1
# [7] = test system: ubiquitin-proteasome reporter GFPu in primary hippocampal neurons; assay: GFPu degradation assay; format: cell-based, mouse; details: DIV14 primary neurons, 1 μM, 12-hour incubation
# How it was run: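 Primary hippocampal neurons on coverslips co-transfected at DIV7 or DIV8 with Ub-G76V-GFP (0.5 μg/coverslip) and mCherry (0.1 μg/coverslip) using lipofectamine 2000, 4 h at 37 °C. At DIV14, 1 μM test compound for 12 h, then fixed and processed for immunocytochemistry. GFP+ cells counted per 100 cells; n=6 regions imaged per replicate, N=3 biological replicates.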
# [8] = test system: β-sheet containing aggregates; assay: Thioflavin S staining after stereotactic hippocampal injection; format: in vivo, mouse; details: hTau-KI mice, 72 hours, relative to contralateral controls
# sarkosyl-insoluble Tau [9] = assay: Sarkosyl fractionation of hippocampi after stereotactic injection; format: in vivo, mouse
# [10] = In vivo hippocampal injection dose-ranging; set-up: species or system mouse
# Proteasome subunit β5 = Proteasome subunit β5 (Homo sapiens, UniProt P28074); assay: Proteasome subunit β5 activity assay; format: biochemical
# [11] = test system: surface Lrp1, GluR1 and neuroproteasomes; assay: Surface biotinylation of primary neurons treated with RAP; format: cell-based; details: primary mouse neurons
# How it was run: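 Neurons were washed in cold PBSCM pH 8.0 and labelled with 0.5 mg/mL Sulfo-NHS-LC-Biotin in PBSCM, 4°C for 10 min. Labelling quenched with 50 mM glycine, two 10-min incubations at 4°C.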
# [12] = test system: neuroproteasome activity and sarkosyl-insoluble Tau; format: cell-based, mouse; details: primary WT neurons treated with RAP and a dose curve of iBEp
molecule,measurement,setting,value
"CC[C@H](C)[C@H](NC(=O)[C@H]([C@@H](C)CC)N(C)C(C)=O)C(=O)N[C@H](C(=O)N[C@@H](CC(C)C)C(=O)[C@@]1(C)CO1)[C@@H](C)O [Epoxomicin, reference compound]",Tau aggregation (sarkosyl-insoluble Tau) in primary neurons,sarkosyl-insoluble Tau [1],does not
same,permeability into primary mouse neurons by LC/MS-based metabolite profiling,primary mouse neurons,peak in Epox treated cells corresponds to Epoxomicin
same,Tau phosphorylation at S202/T205 in primary neurons,[2],No Tau S202/T205 phosphorylation was detectable
same,Tau phosphorylation at S202/T205 (AT8) in hippocampi of hTau-KI mice,[3],No Tau S202/T205 phosphorylation was detectable
Biotin-PEG24-Epoxomicin [iBEp],increase of total intracellular ubiquitin conjugates or p62 levels,[4],lack of both markers
same,Tau aggregation (sarkosyl-insoluble Tau) in primary neurons,sarkosyl-insoluble Tau [1],induces Tau aggregation
same,sarkosyl-insoluble Tau in primary WT mouse neurons,sarkosyl-insoluble Tau [1]; immunoblot,significant increase
same,"Tau phosphorylation sites with time-dependent increase, of identified sites",Tau phosphorylation,4 of 26
same,filaments in sarkosyl-insoluble fractions by negative stain EM,[5],Twisted filaments which resembled paired helical filaments (PHFs) were readily apparent
same,"targets bound (streptavidin enrichment / biotin pull-down, LC/MS)",[6],selectively targets catalytic proteasome subunits
same,bands differentially labeled versus DMSO (streptavidin blot),[6]; primary neurons treated 12 hours,only three bands differentially labeled
same,accumulation of the ubiquitin-proteasome reporter GFPu,[7],did not cause accumulation
same,ThioS staining in CA1 region of hippocampi,[8],strong increase
same,Tau phosphorylation at S202/T205 in primary neurons,[2],significantly elevated
same,sarkosyl-insoluble Tau in hippocampi from hTau-KI mice,"sarkosyl-insoluble Tau [9]; 2 μL of 6.4 μM into CA1, 72 hours, contralateral IIT-PEG24-Biotin, N=6",significant increase
same,sarkosyl-insoluble Tau signal in hippocampi from Tau-KO mice,"sarkosyl-insoluble Tau [9]; stereotactic injection, contralateral DMSO, N=3",no detectable signal
same,adverse physiological effects at selected concentration,[10]; 6.4 μM,without causing observable adverse physiological effects
same,inhibition of membrane-fraction proteasomes in vivo,[10]; 6.4 μM,detectable inhibition of membrane-fraction proteasomes
same,concentration inducing seizure activity,"[10]; 2 μL, mice",exceeding 12 μM
same,Tau phosphorylation at S202/T205 (AT8) in hippocampi of hTau-KI mice,[3],significantly elevated
Biotin-PEG24-IleIleThr,sarkosyl-insoluble Tau in primary WT mouse neurons,sarkosyl-insoluble Tau [1]; immunoblot,No such signal
Sulfo-MG132 [SulfoMG],sarkosyl-insoluble hTau in primary hTau-KI neurons,"sarkosyl-insoluble Tau [1]; 1 μM, immunoblot",induces similar partitioning of hTau into the sarkosyl-insoluble fraction as iBEp
same,Tau aggregation (sarkosyl-insoluble Tau) in primary neurons,sarkosyl-insoluble Tau [1],induces Tau aggregation
same,"targets bound (streptavidin enrichment / biotin pull-down, LC/MS)",[6],the catalytic proteasome subunits as well as some off-targets of MG132
same,activity as proteasome inhibitor,"Proteasome subunit β5; dose curve, Suc-LLVY-AMC (Extended Data Fig. 3g)",active
same,potency relative to MG132,"Proteasome subunit β5; proteasome, calpain and cathepsin L activity assays (Extended Data Fig. 3g,h)",less potent than MG132
B1,surface GluR1,[11],without modifying
same,surface abundance of neuroproteasomes,[11],reduced
same,surface localization of Lrp1,[11],rapidly decreased
same,susceptibility of neurons to Tau aggregation,[12],renders neurons more susceptible to Tau aggregation

# Source: PMC13334530 (Nature neuroscience, 2026)
